Data set [1] has as its system Rattus norvegicus. Kind of data set: Antiinflammatory activity in Sprague-Dawley rat assessed as reduction of carrageenan-induced paw edema at 200 mg/kg, po administered 30 mins before carrageenan challenge measured after 1 hr by mercury displacement method relative to control. The class given is functional. More on the design: scale not given: the % may be the effect or the level left. Put shortly:
(§1)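 Rats (150–230 g; groups of six), paw edema induced with 1.0% carrageenan. Compounds given p.o. as suspensions in 2% sodium CMC 30 min before carrageenan, test compounds at 200 mg/kg and indomethacin standard at 50 mg/kg; 2% CMC served as control. Paw volume measured by mercury-displacement plethysmography. Mean ± SEM of six animals.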
Background: Carrageenan injected into the paw causes an acute inflammation.

In data set [2] the test system is Mus musculus. Kind of data set: Analgesic activity in albino mouse assessed as protection against acetic acid-induced writhing at 100 mg/kg, po administered 30 mins prior to acetic acid challenge measured after 15 mins. Type of data set: functional. The method in brief:
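Albino mice of either sex, 20–25 g, groups of six. Dosed orally as suspension in 2% CMC 30 min before i.p. acetic acid (0.6% v/v in distilled water, 1 mL/kg); controls given 2% CMC alone, standard acetyl salicylic acid. Writhes per animal counted for 15 min; activity expressed as percentage protection. Mean ± SEM, n = 6.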
(In general: An intraperitoneal irritant provokes the stretching counted in writhing tests.)

The subject of data set [3] is Rattus norvegicus. Nature of the data set: Gastrointestinal toxicity in Sprague-Dawley rat assessed as lengths of longest diameters of lesions at 20 mg/kg, po after 6 hrs. The class given is organism-based. Set-up: dose 20 mg/kg, route oral. Particulars: in vivo. Put shortly: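 SD rats of either sex (150–200 g), groups of six; dosed orally in 0.1% Tween 80, vehicle as control. Stomachs taken 6 h later, ligated and stored overnight in 2% v/v formol saline. Next day opened along greater curvature, washed in warm water and viewed under 3-fold magnifier. Longest lesion diameters summed per animal as total lesion score (mm); group mean ± SEM.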

The test system of data set [4] is Rattus norvegicus. Nature of the data set: Antiinflammatory activity in Sprague-Dawley rat assessed as reduction of carrageenan-induced paw edema at 50 mg/kg, po administered 30 mins before carrageenan challenge measured after 1 hr by mercury displacement method relative to control. The class given is functional. Set-up: scale not given: the % may be the effect or the level left. The method in brief:
as §1

On to `CNc1ccc2c(c1)nc(C)n2S(=O)(=O)c1ccccc1`, for which the Activity in data set [1] was found to be 6.7%.

With `Cc1nc2cc(Nc3ccc(N)cc3)ccc2n1S(=O)(=O)c1ccccc1`, the Activity in data set [2] was found to be 56.9%; in data set [3], 16 mm; in data set [1], 39.7%.

Consider `CC(=O)Oc1ccccc1C(=O)O` [ASPIRIN], for which, in data set [2], the Activity is 57.8%.

With `CCCCNc1ccc2c(c1)nc(C)n2S(=O)(=O)c1ccccc1`, in data set [1], the Activity is listed as 7.9%.

With `Cc1nc2cc(NCc3ccc(N)cc3)ccc2n1S(=O)(=O)c1ccccc1`, the Activity in data set [3] was determined as 15 mm; in data set [1], 33.7%.

For the compound `Cc1nc2cc(Nc3ccccc3[N+](=O)[O-])ccc2n1S(=O)(=O)c1ccccc1`, in data set [1], the Activity came to 10.2%.

Turning to `Cc1nc2cc(Nc3ccccc3N)ccc2n1S(=O)(=O)c1ccccc1`, the Activity in data set [2] was 55.3%; in data set [3], 14 mm; in data set [1] it was 37%.

`CCCNc1ccc2c(c1)nc(C)n2S(=O)(=O)c1ccccc1`: the Activity in data set [1] is given as 7.7%.

As to `Cc1nc2cc(NCc3ccccc3Cl)ccc2n1S(=O)(=O)c1ccccc1`, in data set [1], the Activity worked out at 8.6%.

For the compound `Cc1nc2cc(NCc3ccc([N+](=O)[O-])cc3)ccc2n1S(=O)(=O)c1ccccc1`, the Activity in data set [1] was determined as 10.8%.

On to `Cc1nc2cc(NCc3ccc(Cl)cc3)ccc2n1S(=O)(=O)c1ccccc1`, for which the Activity in data set [1] is given as 9.2%.

As to `Cc1nc2cc(Nc3ccc([N+](=O)[O-])cc3)ccc2n1S(=O)(=O)c1ccccc1`, the Activity in data set [1] stood at 10.6%.

On to `CCNc1ccc2c(c1)nc(C)n2S(=O)(=O)c1ccccc1`, for which the Activity in data set [1] is reported as 7.2%.

As to `COc1ccc2c(c1)c(CC(=O)O)c(C)n2C(=O)c1ccc(Cl)cc1` [INDOMETHACIN], the Activity in data set [4] came to 43.4%; in data set [3], 26 mm.
